Test results from the M2OR odorant receptor database.

Target: T1, Or5ar1 (Mus musculus) (UniProt Q8VGS3)
T1 sequence (whole entry): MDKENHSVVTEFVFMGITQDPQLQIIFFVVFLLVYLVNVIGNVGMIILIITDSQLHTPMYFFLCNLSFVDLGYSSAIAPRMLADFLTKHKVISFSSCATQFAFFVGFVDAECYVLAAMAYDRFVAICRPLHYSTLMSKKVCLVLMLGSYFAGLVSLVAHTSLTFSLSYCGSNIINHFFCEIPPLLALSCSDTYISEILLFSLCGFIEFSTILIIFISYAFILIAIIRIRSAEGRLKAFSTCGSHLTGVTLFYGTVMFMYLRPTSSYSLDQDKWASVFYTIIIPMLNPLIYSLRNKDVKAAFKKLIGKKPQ
Details: stereoisomer not certain
Outline: (§1)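 Whether a receptor–molecule pair is responsive (active) rests on the original authors' judgment that its measured signal was statistically different from baseline. Pairs without that judgment are non-responsive (inactive). Sources used varied assay methods, commonly transient luciferase assays in mammalian cell lines.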
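Further: active if original authors judged signal statistically different from baseline.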

| SMILES | odorant receptor agonist call |
| --- | --- |
| COc1nccnc1C(C)C | inactive |
| CCCCCO | inactive |
| CCC(C)c1nccnc1OC (centres undefined) | inactive |
| CCCCOC(=O)C(C)OC(=O)CCC (centres undefined) | inactive |
| CCCCCCC(=O)[O-].[H+] | inactive |
| O=c1ccc2ccccc2o1 | inactive |
| CCc1ncc(C)nc1CC | inactive |
| CCc1nccnc1CC | inactive |
| CCC(C(=O)O)c1ccccc1 (centres undefined) | inactive |
| COc1cnccn1 | inactive |

Target: T2, Or5k16 (Mus musculus) (UniProt Q7TS48)
T2 sequence (whole entry): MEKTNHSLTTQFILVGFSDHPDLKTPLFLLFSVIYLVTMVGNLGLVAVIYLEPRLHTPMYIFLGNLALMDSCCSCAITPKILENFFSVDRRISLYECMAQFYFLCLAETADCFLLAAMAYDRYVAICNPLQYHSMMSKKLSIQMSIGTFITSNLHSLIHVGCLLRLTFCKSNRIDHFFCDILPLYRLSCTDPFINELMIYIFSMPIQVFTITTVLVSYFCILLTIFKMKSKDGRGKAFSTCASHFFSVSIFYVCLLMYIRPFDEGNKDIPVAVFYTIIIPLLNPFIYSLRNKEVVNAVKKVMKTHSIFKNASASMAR
Details: stereoisomer not certain
Outline: as §1

| SMILES | odorant receptor agonist call |
| --- | --- |
| COc1nccnc1C(C)C | inactive |
| CC1CCc2nccnc21 (centres undefined) | inactive |
| Cc1nccnc1C | inactive |
| CCC(C)c1nccnc1OC (centres undefined) | inactive |
| CC(=O)c1cnccn1 | inactive |
| CC(=O)c1nccnc1C | inactive |
| CCc1nccnc1C(C)=O | inactive |
| CCc1ncc(C)nc1CC | inactive |
| Cc1cnc(C)cn1 | inactive |
| C=Cc1cnccn1 | inactive |
| Cc1cnccn1 | inactive |
| COC1=C(C)OC(C)C1=O (centres undefined) | inactive |
| CCc1nccnc1CC | inactive |
| COc1nccnc1CC(C)C | inactive |
| CCc1cnc(C)c(C)n1 | active |
| Cc1cncc(C)n1 | inactive |
| CCc1nccnc1C | inactive |
| CCc1nccnc1OC | inactive |
| COc1cnccn1 | inactive |
